20 compounds from ChEMBL document CHEMBL1144220, “Screening helix-threading peptides for RNA binding using a thiazole orange displacement assay” (Bioorg Med Chem, 2008) can be followed below.

By Kd is commonly meant a measure of binding affinity in units of concentration.

Assay [1] is described as follows: Displacement of thiazole orange from RNA A by fluorescent intercalator displacement assay. An outline of the steps: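 Pre-formed complex of RNA A (100 nM) with thiazole orange (50 nM), in 50 mM Bis-Tris·HCl pH 7.0, 100 mM NaCl, 10 mM MgCl2, 15 min. Added to a peptide titration and held ~15 min at 25 °C. Fluorescence read at ex 485 / em 535 nm, minus dye-only background. […] Three independent runs, mean ± SD.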

Assay [2] has as its system RNA A (synthetic). The assay is described as follows: Binding affinity to RNA A by quantitative ribonuclease V1 footprinting assay.

Structures are written as SMILES. Square brackets hold non-standard residues; d marks the D form. Peptide text beside a SMILES is read from it. * marks the point of attachment. X1 = C=CCc1ccc(-c2cc(Nc3ccc(CN)cc3)c3cccc(C(=O)*)c3n2)cc1; X2 = C=CCc1ccc(-c2cc(Nc3ccccc3)c3cccc(C(=O)*)c3n2)cc1; AllylGly = C=CC[C@H](N)C(=O)O; Dap = NC[C@H](N)C(=O)O Bounds are passed on as bounds.

`C=CCc1ccc(-c2cc(Nc3ccc(CN)cc3)c3cccc(C(=O)N[C@@H](CN)C(=O)N[C@@H](CCCCN)C(=O)NCC(=O)N[C@@H](CC=C)C(N)=O)c3n2)cc1` (X1-[Dap]KG[AllylGly]-NH2) gave a Kd in assay [1] of 0.71 µM. Besides, the Binding affinity in assay [2] was determined as 0.33 µM.

For `NC[C@@H]1O[C@H](O[C@H]2[C@@H](O)[C@H](O[C@H]3[C@@H](O)[C@H](N)C[C@H](N)[C@H]3O[C@H]3O[C@H](CN)[C@@H](O)[C@H](O)[C@H]3N)O[C@@H]2CO)[C@H](N)[C@@H](O)[C@@H]1O`, in assay [1], the dissociation constant Kd was above 60 µM.

`CC(C)C[C@@H]1NC(=O)[C@H](CC(C)C)NC(=O)[C@H](CCCNC(=N)N)NC(=O)c2cccc3c(Nc4ccccc4)cc(nc23)-c2ccc(cc2)C/C=C/C[C@@H](C(N)=O)NC1=O` gave a Kd in assay [1] above 30 µM.

Turning to `C=CCc1ccc(-c2cc(Nc3ccccc3)c3cccc(C(=O)N[C@@H](CCCNC(=N)N)C(=O)N[C@@H](CC(C)C)C(=O)N[C@@H](CC(C)C)C(=O)N[C@@H](CC=C)C(N)=O)c3n2)cc1`, in assay [1], the dissociation constant Kd was above 30 µM.

`CC(C)C[C@H]1NC(=O)[C@H](CCCNC(=N)N)NC(=O)c2cccc3c(Nc4ccccc4)cc(nc23)-c2ccc(cc2)C/C=C/C[C@@H](C(N)=O)NC(=O)[C@@H](CC(C)C)NC1=O` registered a Kd in assay [1] of 10.1 µM.

Compound `N=C(N)NCCC[C@@H]1NC(=O)c2cccc3c(Nc4ccccc4)cc(nc23)-c2ccc(cc2)C/C=C/C[C@@H](C(N)=O)NC(=O)[C@@H](CC(N)=O)NC(=O)[C@@H](CC(N)=O)NC1=O` yielded a Kd in assay [1] of 13.4 µM.

In turn, `C=CCc1ccc(-c2cc(Nc3ccccc3)c3cccc(C(=O)N[C@@H](CCCNC(=N)N)C(=O)N[C@H](CC(C)C)C(=O)N[C@H](CC(C)C)C(=O)N[C@@H](CC=C)C(N)=O)c3n2)cc1` registered a Kd in assay [1] above 30 µM.

For `NC[C@H]1O[C@H](O[C@H]2[C@H](O)[C@@H](O[C@H]3O[C@H](CO)[C@@H](O)[C@H](N)[C@H]3O)[C@H](N)C[C@@H]2N)[C@H](O)[C@@H](O)[C@@H]1O` [KANAMYCIN], the Kd in assay [1] is above 100 µM.

In assay [1], `CC(C)C[C@@H]1NC(=O)[C@H](CC(N)=O)NC(=O)[C@H](CCCNC(=N)N)NC(=O)c2cccc3c(Nc4ccccc4)cc(nc23)-c2ccc(cc2)C/C=C/C[C@@H](C(N)=O)NC1=O` yielded a Kd of 18.9 µM.

In assay [1], `N=C(N)NCCC[C@@H]1NC(=O)c2cccc3c(Nc4ccccc4)cc(nc23)-c2ccc(cc2)C/C=C/C[C@@H](C(N)=O)NC1=O` registered a Kd of 3.6 µM.

In assay [1], `N=C(N)NCCC[C@@H]1NC(=O)c2cccc3c(Nc4ccccc4)cc(nc23)-c2ccc(cc2)C/C=C/C[C@@H](C(N)=O)NC(=O)CNC1=O` registered a Kd of 3.9 µM.

`NCCCC[C@H]1NC(=O)[C@@H](Cc2ccccc2)NC(=O)[C@H](CN)NC(=O)c2cccc3c(Nc4ccc(CN)cc4)cc(nc23)-c2ccc(cc2)C/C=C/C[C@@H](C(N)=O)NC1=O`: the affinity in assay [1], expressed as Kd, was 4.4 µM. This compound also registered a Binding affinity in assay [2] of 8.6 µM.

Take `NCCCC[C@H]1NC(=O)CNC(=O)[C@H](CN)NC(=O)c2cccc3c(Nc4ccc(CN)cc4)cc(nc23)-c2ccc(cc2)C/C=C/C[C@@H](C(N)=O)NC1=O`: in assay [1], the Activity amounted to 96% and the equilibrium dissociation constant (Kd) turned out to be 0.6 µM. Further, the Binding affinity in assay [2] came to 0.27 µM.

In turn, `CC(C)[C@H](NC(=O)[C@H](CO)NC(=O)CCCN)C(=O)NCc1ccc(Nc2ccnc3c(C(=O)N[C@@H](CCCNC(=N)N)C(N)=O)cccc23)cc1` returned a Kd in assay [1] of 13.2 µM. Besides, the Binding affinity in assay [2] is 3.3 µM.

As to `NCCCC[C@H]1NC(=O)[C@H](Cc2ccccc2)NC(=O)[C@H](CN)NC(=O)c2cccc3c(Nc4ccc(CN)cc4)cc(nc23)-c2ccc(cc2)C/C=C/C[C@@H](C(N)=O)NC1=O`, the equilibrium dissociation constant (Kd) in assay [1] is 2.7 µM. This compound also gave a Binding affinity in assay [2] of 2.3 µM.

`NCCCC[C@@H]1NC(=O)[C@H](CN)NC(=O)c2cccc3c(Nc4ccc(CN)cc4)cc(nc23)-c2ccc(cc2)C/C=C/C[C@@H](C(N)=O)NC(=O)CNC1=O` gave a Kd in assay [1] of 0.22 µM. In assay [2], this compound came in with a Binding affinity of 0.05 µM.

In turn, `N=C(N)NCCC[C@@H]1NC(=O)c2cccc3c(Nc4ccccc4)cc(nc23)-c2ccc(cc2)C/C=C/C[C@@H](C(N)=O)NC(=O)CNC(=O)[C@H](CCCCN)NC1=O` gave a Kd in assay [1] of 0.35 µM. In other words, the sub-micromolar range.

With `N=C(N)NCCC[C@@H]1NC(=O)c2cccc3c(Nc4ccccc4)cc(nc23)-c2ccc(cc2)C/C=C/C[C@@H](C(N)=O)NC(=O)[C@H](CC(N)=O)NC(=O)[C@H](CC(N)=O)NC1=O`, the Kd in assay [1] is 1.4 µM.

In assay [1], `CC(C)C[C@@H]1NC(=O)[C@H](CCCNC(=N)N)NC(=O)c2cccc3c(Nc4ccccc4)cc(nc23)-c2ccc(cc2)C/C=C/C[C@@H](C(N)=O)NC(=O)[C@H](CC(N)=O)NC1=O` gave a Kd of 6.2 µM.

`C=CCc1ccc(-c2cc(Nc3ccccc3)c3cccc(C(=O)N[C@@H](CCCNC(=N)N)C(=O)N[C@@H](CC(N)=O)C(=O)N[C@@H](CC(N)=O)C(=O)N[C@@H](CC=C)C(N)=O)c3n2)cc1` (X2-RNN[AllylGly]-NH2) yielded a Kd in assay [1] of 14.2 µM. Against the preceding compound, the Kd is about 2.3-fold higher.
